# Results published in ChEMBL document CHEMBL1152293, “Discovery of novel, potent and bioavailable proline-urea based macrocyclic HCV NS3/4A protease inhibitors” (Bioorg Med Chem Lett, 2008).
# Key:
# [1] = Inhibition of full length HCV NS3/4A protease; set-up: species or system Hepacivirus hominis
# Hepatitis C virus = assay: Antiviral activity against HCV infected in human Huh7 cells after 48 hrs by luciferase based replicon assay; format: functional, organism-based, Hepacivirus hominis; conditions: Huh-7, 48 h
# [2] = Bioavailability in Sprague-Dawley rat at 2 mg/kg, iv and 10 mg/kg, po; format: ADME, organism-based; conditions: in vivo
# Outline: (§1)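 Male Sprague–Dawley rats (n = 2 per route) received a single intravenous dose of 2 mg/kg or an oral dose of 10 mg/kg in 50% PEG-400 in water. Plasma levels were averaged, and PK parameters were calculated. Bioavailability was derived from the iv and oral arms.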
# [3] = Apparent permeability across apical to basolateral side in human Caco-2 cells; format: ADME, cell-based
# [4] = Metabolic stability in rat liver microsomes at 5 uM after 15 mins; format: ADME, Microsome
# Outline: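 Rat liver microsomes at 1 mg protein/mL were incubated with 5 μM test compound at 37 °C for 15 min. Stability is expressed as % of compound metabolized.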
# [5] = Ratio of drug level in liver to plasma of Sprague-Dawley rat at 10 mg/kg, po after 6 hrs
# [6] = Tmax in Sprague-Dawley rat at 10 mg/kg, po; format: ADME, organism-based; set-up: dose 10 mg/kg, route oral; conditions: in vivo; outline: as §1
# [7] = AUC in Sprague-Dawley rat at 10 mg/kg, po; format: ADME, organism-based; set-up: dose 10 mg/kg, route oral; conditions: plasma; outline: as §1
# [8] = Half life in Sprague-Dawley rat at 10 mg/kg, po; format: ADME, organism-based; set-up: dose 10 mg/kg, route oral; conditions: in vivo; outline: as §1
# [9] = Clearance in Sprague-Dawley rat at 2 mg/kg, iv; format: ADME, organism-based; set-up: dose 2 mg/kg, route intravenous; conditions: in vivo; outline: as §1
# [10] = Oral bioavailability in Sprague-Dawley rat at 10 mg/kg; format: ADME, organism-based; conditions: in vivo; outline: as §1
# [11] = Volume of distribution in Sprague-Dawley rat at 2 mg/kg, iv; format: ADME, organism-based; set-up: dose 2 mg/kg, route intravenous; conditions: in vivo; outline: as §1
# [12] = Cmax in Sprague-Dawley rat at 10 mg/kg, po; format: ADME, organism-based; set-up: dose 10 mg/kg, route oral; conditions: in vivo; outline: as §1
# [13] = AUC in Sprague-Dawley rat at 2 mg/kg, iv; format: ADME, organism-based; set-up: dose 2 mg/kg, route intravenous; conditions: plasma; outline: as §1
# [14] = Cytotoxicity against human HuH7 cells; format: cell-based, Huh-7
# [15] = Selectivity index, ratio of CC50 for human Huh7 cells to EC50 for HCV; set-up: species or system Huh-7
# [16] = Ratio of drug level in liver to plasma of Sprague-Dawley rat at 10 mg/kg, po after 8 hrs
compound,measurement,setting,value
COc1ccc2c(O[C@@H]3C[C@H]4C(=O)N[C@]5(C(=O)O)C[C@H]5/C=C\CCCCCN(C)C(=O)N4C3)cc(-c3ccccc3)nc2c1,Ki,[1],10 nM
same,EC50,Hepatitis C virus,4500 nM
COc1ccc2c(O[C@@H]3C[C@H]4C(=O)N[C@]5(C(=O)NS(=O)(=O)C6(C)CC6)C[C@H]5/C=C\CCCCCNC(=O)N4C3)cc(-c3nc(C(C)C)cs3)nc2c1C,bioavailability,[2],11%
same,Ki,[1]; read-out: Ki,0.2 nM
same,EC50,Hepatitis C virus,6.8 nM
COc1ccc2c(O[C@@H]3C[C@H]4C(=O)N[C@]5(C(=O)NS(=O)(=O)C6CC6)C[C@H]5/C=C\CCCCOC(=O)N4C3)cc(-c3ccccc3)nc2c1,Ki,[1]; read-out: Ki,0.35 nM
same,EC50,Hepatitis C virus,62 nM
COc1ccc2c(O[C@@H]3C[C@H]4C(=O)N[C@]5(C(=O)NS(=O)(=O)C6CC6)C[C@H]5/C=C\CCCCCNC(=O)N4C3)cc(-c3ccccc3)nc2c1,Ki,[1]; read-out: Ki,0.24 nM
same,EC50,Hepatitis C virus,15 nM
COc1ccc2c(O[C@@H]3C[C@H]4C(=O)N[C@]5(C(=O)NS(=O)(=O)C6CC6)C[C@H]5/C=C\CCCCCNC(=O)N4C3)cc(-c3nc(C(C)C)cs3)nc2c1Cl,Ki,[1]; read-out: Ki,0.1 nM
same,EC50,Hepatitis C virus,2.2 nM
same,Papp A→B,[3],22 ×10⁻⁶ cm/s
same,"metabolized at 0.25 h, 5 µM",[4],45%
COc1ccc2c(O[C@@H]3C[C@H]4C(=O)N[C@]5(C(=O)NS(=O)(=O)C6CC6)C[C@H]5/C=C\CCCCCOC(=O)N4C3)cc(-c3ccccc3)nc2c1,Ki,[1]; read-out: Ki,2.4 nM
same,EC50,Hepatitis C virus,460 nM
COc1ccc2c(O[C@@H]3C[C@H]4C(=O)N[C@]5(C(=O)O)C[C@H]5/C=C\CCCCCN(NC(=O)OC(C)(C)C)C(=O)N4C3)cc(-c3ccccc3)nc2c1,Ki,[1],600 nM
same,EC50,Hepatitis C virus,> 10000 nM
COc1ccc2c(O[C@@H]3C[C@H]4C(=O)N[C@]5(C(=O)NS(=O)(=O)C6CC6)C[C@H]5/C=C\CCCCNC(=O)N4C3)cc(-c3nc(C(C)C)cs3)nc2c1,liver/plasma ratio at 6 h,[5],9.5
same,Tmax,[6],2 h
same,AUC,[7],0.19 µM·h
same,half-life,[8],3.8 h
same,Ki,[1]; read-out: Ki,0.5 nM
same,EC50,Hepatitis C virus,5 nM
same,clearance,[9],15.7 mL/min/kg
same,Papp A→B,[3],3 ×10⁻⁶ cm/s
same,bioavailability,[10],1.3%
same,Vd,[11],1.6 L/kg
same,Cmax,[12],26 nM
same,AUC,[13],3 µM·h
COc1ccc2c(O[C@@H]3C[C@H]4C(=O)N[C@]5(C(=O)NS(=O)(=O)C6(C)CC6)C[C@H]5/C=C\CCCCCNC(=O)N4C3)cc(-c3nc(C(C)C)cs3)nc2c1,liver/plasma ratio at 6 h,[5],105
same,bioavailability,[2],54%
same,Ki,[1]; read-out: Ki,0.1 nM
same,EC50,Hepatitis C virus,4.5 nM
same,CC50,[14]; Huh-7 cells,> 50000 nM
same,Activity,[14]; huh-7,Non-toxic
same,clearance,[9],9.83 mL/min/kg
same,Papp A→B,[3],30 ×10⁻⁶ cm/s
same,bioavailability,[10],54%
same,"metabolized at 0.25 h, 5 µM",[4],89%
same,Cmax,[12],1710 nM
same,Selectivity Index,[15],>10000
COc1ccc2c(O[C@@H]3C[C@H]4C(=O)N[C@]5(C(=O)NS(=O)(=O)C6CC6)C[C@H]5/C=C\CCCCCN(C)C(=O)N4C3)cc(-c3ccccc3)nc2c1,Ki,[1]; read-out: Ki,10 nM
same,EC50,Hepatitis C virus,4500 nM
COc1ccc2c(O[C@@H]3C[C@H]4C(=O)N[C@]5(C(=O)O)C[C@H]5/C=C\CCCCC[C@H](NC(=O)OC(C)(C)C)C(=O)N4C3)cc(-c3ccccc3)nc2c1,Ki,[1],11 nM
same,EC50,Hepatitis C virus,77 nM
COc1ccc2c(O[C@@H]3C[C@H]4C(=O)N[C@]5(C(=O)NS(=O)(=O)C6CC6)C[C@H]5/C=C\CCCCN(C)C(=O)N4C3)cc(-c3ccccc3)nc2c1,Ki,[1]; read-out: Ki,0.4 nM
same,EC50,Hepatitis C virus,44 nM
COc1ccc2c(O[C@@H]3C[C@H]4C(=O)N[C@]5(C(=O)NS(=O)(=O)C6CC6)C[C@H]5/C=C\CCCCCN(C)C(=O)N4C3)cc(-c3nc(C(C)C)cs3)nc2c1,Ki,[1]; read-out: Ki,12 nM
same,EC50,Hepatitis C virus,700 nM
COc1ccc2c(O[C@@H]3C[C@H]4C(=O)N[C@]5(C(=O)NS(=O)(=O)C6CC6)C[C@H]5/C=C\CCCCCNC(=O)N4C3)cc(-c3nc(C(C)C)cs3)nc2c1C,Ki,[1]; read-out: Ki,0.05 nM
same,EC50,Hepatitis C virus,1.7 nM
same,"metabolized at 0.25 h, 5 µM",[4],23%
COc1ccc2c(O[C@@H]3C[C@H]4C(=O)N[C@]5(C(=O)NS(=O)(=O)C6CC6)C[C@H]5/C=C\CCCCCNC(=O)N4C3)cc(-c3nccs3)nc2c1,Ki,[1]; read-out: Ki,0.3 nM
same,EC50,Hepatitis C virus,11 nM
same,Papp A→B,[3],0.4 ×10⁻⁶ cm/s
COc1ccc2c(O[C@@H]3C[C@H]4C(=O)N[C@]5(C(=O)NS(=O)(=O)C6CC6)C[C@H]5/C=C\CCCCCNC(=O)N4C3)cc(-c3cscn3)nc2c1,EC50,Hepatitis C virus,98 nM
COc1ccc2c(O[C@@H]3C[C@H]4C(=O)N[C@]5(C(=O)NS(=O)(=O)C6(C)CC6)C[C@H]5/C=C\CCCCCNC(=O)N4C3)cc(-c3nc(C(C)C)cs3)nc2c1Cl,Ki,[1]; read-out: Ki,0.1 nM
same,EC50,Hepatitis C virus,4 nM
same,Papp A→B,[3],29 ×10⁻⁶ cm/s
same,"metabolized at 0.25 h, 5 µM",[4],21%
COc1ccc2c(O[C@@H]3C[C@H]4C(=O)N[C@]5(C(=O)NS(=O)(=O)C6CC6)C[C@H]5/C=C\CCCCCNC(=O)N4C3)cc(-c3nc(C(C)C)cs3)nc2c1,liver/plasma ratio at 6 h,[5],29
same,Tmax,[6],1.25 h
same,AUC,[7],6.97 µM·h
same,bioavailability,[2],20%
same,half-life,[8],5.4 h
same,Ki,[1]; read-out: Ki,0.2 nM
same,EC50,Hepatitis C virus,5 nM
same,clearance,[9],9.17 mL/min/kg
same,Papp A→B,[3],10 ×10⁻⁶ cm/s
same,bioavailability,[10],20%
same,Vd,[11],1.46 L/kg
same,"metabolized at 0.25 h, 5 µM",[4],93%
same,Cmax,[12],950 nM
same,AUC,[13],7.09 µM·h
COc1ccc2c(O[C@@H]3C[C@H]4C(=O)N[C@]5(C(=O)NS(=O)(=O)C6CC6)C[C@H]5/C=C\CCCCN(C)C(=O)N4C3)cc(-c3nc(C(C)C)cs3)nc2c1,Tmax,[6],1.25 h
same,AUC,[7],3.12 µM·h
same,half-life,[8],2.55 h
same,Ki,[1]; read-out: Ki,0.45 nM
same,EC50,Hepatitis C virus,26 nM
same,clearance,[9],27.5 mL/min/kg
same,liver/plasma ratio at 8 h,[16],12
same,bioavailability,[10],37%
same,Vd,[11],4.5 L/kg
same,Cmax,[12],730 nM
same,AUC,[13],1.65 µM·h
COc1ccc2c(O[C@@H]3C[C@H]4C(=O)N[C@]5(C(=O)NS(=O)(=O)C6CC6)C[C@H]5/C=C\CCCCNC(=O)N4C3)cc(-c3ccccc3)nc2c1,Ki,[1]; read-out: Ki,1.5 nM
same,EC50,Hepatitis C virus,14 nM
